The labels stand for the following.
B1: tRNA (parent)
chain: GUUCCGUUGGCGUAAUGGUAACGCGUCUCCCUCCUAAGGAGAAGACUGCGGGUUCGAGUCCCGUACGGAACG

167 variants from the RNAGym collection of RNA variant scans (doi:10.1126/science.aae0568) can be followed below.

This sample holds only a part of the variants without activity.

Variants of B1 are the subject of this data set. Briefly: yeast fitness relative to wild type (ratio to wild type); higher = fitter; tRNA-Arg(CCU), competitive growth, 37 C, YPD. The essentials:
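Gene amplicons from the start population and from each of six end populations were read by 100-nucleotide paired-end sequencing. Those end populations came from pooled Saccharomyces cerevisiae strains carrying tRNA-Arg(CCU) gene variants at the native locus, competed in YPD at 37°C for 24 hours. Fitness relative to wild type was worked out from changes in genotype frequencies. Genotypes needed ≥ 100 starting reads, and estimates < 0.5 were set to 0.5.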
Consider A15U C24G A42C C62U, for which the yeast fitness is no more than 0.5. The result for U3C C29U C30G G39C C60A reads no more than 0.5. To A37C G51A belongs 0.605; to A15C A43U C46A, 0.502.

As to U3C C4G A15U C33A G52C, the yeast fitness was no more than 0.5. The result for A20C A37G A42G G68C reads no more than 0.5; that for A37G A42G C49A, no more than 0.5; that for U32A A40U G41C C46A G52A, 0.656. For the variant C5A C11G C62G, the yeast fitness is no more than 0.5. For the variant U2A C11A G38C C60A C66U, the yeast fitness is no more than 0.5.

On to U13G C22U, for which the yeast fitness was 0.972. To C4U C34G A69G belongs no more than 0.5; to C4U A14G A40U, 0.593. Consider G9A U47C, for which the yeast fitness is 0.909. The result for U16C U47A C49A C62U reads 0.778; that for C31U C61U G68C, no more than 0.5; that for A15G U32C A37G C55A, no more than 0.5. Consider C24U C34U G48C, for which the yeast fitness was no more than 0.5. The result for C24A C27G C29G G52C C62U reads 0.567; that for A15C C62A, 0.665; that for G38C G51A G58A, 0.517. As to G25C G38C C60G, the yeast fitness amounted to 0.747. In the case of C4U A45C C60G, the yeast fitness was found to be 0.671. Turning to U2C A40C G52C, the yeast fitness was 0.528. As for C5U U26A G56C A65C, the yeast fitness came out at 0.53. To G18A C60A G67A belongs no more than 0.5. To A15G U32G A40C belongs no more than 0.5; to A21C C29A G52C G68A, 0.664.

Consider U2G C30G, for which the yeast fitness came out at 0.679.

For the variant U3A C24G C60G, the yeast fitness turned out to be 0.645.

For the variant A21U U32C A36G A37U, the yeast fitness was no more than 0.5. In the case of C4U G51C U59G U64C, the yeast fitness was no more than 0.5. The result for U2A A14U A20C U35A G38C A69U reads no more than 0.5. To U7A G44C C66U belongs no more than 0.5; to A37G G44A, 0.73.

Turning to C4A G18C C29A C31A, the yeast fitness worked out at 0.562. As for C30U G51C C61A, the yeast fitness came out at 0.635. To U7G A15C U16A C33G A37C C49A C61U belongs 0.525. To G25C C29G A40U belongs no more than 0.5. The result for C11G G18C C49A A70C reads no more than 0.5. In the case of C31U U47G, the yeast fitness amounted to 0.526. To C5A C27U G39C belongs no more than 0.5.

With G38C A42G A43G, the yeast fitness is no more than 0.5. To C4G G6A C30A C34U C46U belongs no more than 0.5; to G18C G48A C66U, 0.545; to C11G A14U G48C, 0.58. To U35C U59A A70C belongs no more than 0.5; to C27A G39C, 0.616.

With G6A A57G, the yeast fitness came to 0.929. To C4U G6A A15U A20C G25C U35A belongs no more than 0.5. As to U7C A37U, the yeast fitness came to 0.625.

On to C34G A36G A57U, for which the yeast fitness was no more than 0.5. As for U26C C61G, the yeast fitness was found to be 0.591.

Take U2G A36G G51A: the yeast fitness is no more than 0.5. To C5U U32C C33U C62U A65G belongs no more than 0.5. To C29A G50A belongs 0.678; to A20U A21U C33G U35G G50U G68A, 0.637. The result for U16A A20G C27U G41C C55U A69U reads no more than 0.5. For the variant U19A U53A, the yeast fitness is 0.553. The result for U13C C27G A40U C66U reads 0.538; that for U13G U54A G68C, no more than 0.5; that for U16G C31A C60A G67A, 0.678. The result for C27U U32A C66U G67C reads 0.598; that for G17A U32G, 0.572; that for A15C C30A A57G, no more than 0.5.

Regarding G12C C24G C60A, the yeast fitness was no more than 0.5. The result for C30A A37U G44C U53A reads no more than 0.5; that for G10A A43C A65G, 0.589. To A21C C46U A69C belongs 0.668. The result for C22U C30U C33U A45C A65C reads no more than 0.5; that for G9C U19C C31A C55U, 0.641; that for C5U G9A C22A C55G, no more than 0.5. As to G38A A43U G56A G63A, the yeast fitness was no more than 0.5. With A14C A37G A45C, the yeast fitness is no more than 0.5. The result for C22A G48A C49U G50A G51C U64A A70C reads 0.563; that for G41C C55A, 0.617; that for C11A A43G U54C A65C, no more than 0.5. To C4U A42U G67C belongs 0.676; to U2A A21G G44C U59G, no more than 0.5; to C24U C27U U47A A57G A70G, no more than 0.5. To C5U C22A C33G C55U belongs no more than 0.5. For C30A U53G C60G C62A A70U, the yeast fitness is 0.515.

Turning to G12A C24U C27A, the yeast fitness was determined as 0.575. The result for U8C C49G A57G reads 0.531; that for U3C G51C A57G, no more than 0.5; that for C4U G38C C61U, 0.54.

For G9A C24G U35C C49U C61G, the yeast fitness is no more than 0.5. To C4A A21G G51A A69G belongs no more than 0.5; to C29U G52C, 0.579. The result for C5G G44C C55A reads no more than 0.5.

For C4U C5G U7G C33A A70U, the yeast fitness is no more than 0.5.

For the variant C4U A45G U53G, the yeast fitness is no more than 0.5. The result for A15G G17A reads 0.881; that for G12A G25A U32C, 0.749. To C4A C24G U28A U35C C49U belongs 0.542; to G50A G67C G68U, no more than 0.5. To A45C G58C belongs 1.06; to C27A C31G C60G, 0.537. On to C22A G51C A69U, for which the yeast fitness turned out to be 0.74. The result for G23C C24U A37C U53C reads no more than 0.5; that for G10C C29G, no more than 0.5; that for A14C A57C, 0.516.

For the variant U8G C34U C66G, the yeast fitness was no more than 0.5. To A15C C34G A37U C46G belongs no more than 0.5; to C24U C55U U59A, 0.535; to A20U G50A C60G, no more than 0.5.

As for G6A C11A C61A, the yeast fitness was no more than 0.5. To G12C C61U C66U A70C belongs no more than 0.5. Turning to G44C C61A C66U, the yeast fitness amounted to 0.824.

In the case of U28A C29G C33U C34G C62A A69G, the yeast fitness is no more than 0.5. Turning to U2A G9A A20C C24U C61G, the yeast fitness is no more than 0.5.

Regarding U7A C27A, the yeast fitness is 0.665. As to U19G A37G, the yeast fitness was 0.76. Turning to G6A G12C A36C, the yeast fitness was no more than 0.5. U16A A21G C27G G68C: the yeast fitness was no more than 0.5. To A15C C33A belongs 0.578; to G12C C55U, 0.734. The result for U16A C27G A65C reads 0.585; that for G6C U28C C30A G39A, no more than 0.5; that for U19C C24G A37U U47A C66A, no more than 0.5. To C29A C49A A70G belongs no more than 0.5; to A14C C34G A43U C62A, 0.716.

For the variant U3A A14U C60U C62U A70G, the yeast fitness was found to be 0.651. The result for G6U G44C reads 0.755; that for U8G C27A C61A G67A, no more than 0.5. The result for A21G C46G reads 0.987; that for G41C A43C A45U C49G U53G A69C, no more than 0.5; that for G17C G18C C31G A42G, no more than 0.5. On to C4A C5U C24G A45U, for which the yeast fitness worked out at 0.649. To U3A U19C C29A A36U belongs no more than 0.5; to U2C A21U C30U, no more than 0.5. In the case of U26C A70G, the yeast fitness is 0.915. The result for G17A C31U G52A reads no more than 0.5.

With C49G G63C G68U, the yeast fitness was 0.522. The result for C4G C27G C34G G51A reads no more than 0.5; that for C27U G39C G52A G56A, 0.559; that for C31A G51A, 0.603. As for C5A C24G U26A C29G U32A, the yeast fitness stood at 0.531. To C49G G67U belongs 0.695. The result for C22U C60U reads 0.723; that for C34A A42U G58C C60A C62U, 0.571. The result for U53A A70C reads 0.769; that for C27G C30G G56U G63A, no more than 0.5; that for A21U A40U, 0.728. As for C4U C24U C27G, the yeast fitness was no more than 0.5.

C11U U13C A43C: the yeast fitness came to 0.682. The result for C5U G10A reads 0.702.

As for A14G G51A A57C, the yeast fitness came out at 0.742. Consider U16C C22U A70U, for which the yeast fitness is 0.572.

Regarding C5U A37C G52C, the yeast fitness was no more than 0.5. U13G A42C U54A G67C A69U: the yeast fitness is no more than 0.5. Turning to C33U G39A, the yeast fitness was 0.626.

G10C G50A U59A G67C: the yeast fitness is no more than 0.5.

For G25C U28C A69G A70C, the yeast fitness is no more than 0.5. To C5A U13C G18A C31G C46U belongs no more than 0.5; to A36G A40G, 1.01; to G17C C22A U32C, 0.553. Consider G17A U54A A70G, for which the yeast fitness was no more than 0.5.

With A45U U59G, the yeast fitness came to 0.66.

With C24U G44A, the yeast fitness was determined as 0.912. In the case of C34A C49U C61G, the yeast fitness is no more than 0.5. To G10C A70U belongs 0.75; to G18A C27U A37G A70C, no more than 0.5.

Regarding G25C C49U U54G, the yeast fitness was determined as 0.58.

On to G6C U19C U32A A42C, for which the yeast fitness is no more than 0.5. Turning to U7C A45C, the yeast fitness was determined as 0.761.

For U2C G39U, the yeast fitness was 0.819.
